From PubChem
The list is not random: actives were taken first. Their share in the collection is about 5%.
T cruzi repl – inhibitors of intracellular T. cruzi growth, primary screen, luminescence, NIH3T3 host cells. T. cruzi beta-gal in NIH3T3, 90 h. inhibition, % (test concentration not listed). actives 1.4% (n = 300,000). AID 1885, 2009;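 active means mean inhibition across valid replicates above about 55%, limit read from the data; inconclusive means mean below that limit but half or more replicates reach it; inactive means mean below it, under half of replicates reach it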;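 further: signal also drops with host cell toxicity which is not excluded here; higher percent means less beta-gal luminescence so fewer parasites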
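compound dosing = single 50 nL compound addition per well in DMSO | material = NIH/3T3 host cells with β-galactosidase reporter T. cruzi | input = 5,000 host fibroblasts per well | timing = ≥90 h infection period, 3 h prior cell attachment | read-out basis = percent inhibition of parasite-derived β-gal signal | detection = GalScreen β-gal luminescence, detergent lysis, 60 min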
CHOP UPR activ – activators of apoptotic CHOP UPR arm, primary screen, cell-based, CHO-CHOP luciferase reporter, luminescence, uHTS; AID 449763, 2010; actives 0.34% (n = 330,000); UPR activation; percent of tunicamycin response over DMSO baseline; activation, % at 10 µM;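 active means at 10 µM dose, activation of 40% or more, normalized to positive control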
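System: CHO CHOP reporter cells. Amount: 500 cells per well. Buffer or medium: F12 medium, 10% FBS. Compound dosing: one dose, 10 µM in 0.5% DMSO. Incubation: 6 h compound exposure at 37 °C after overnight seeding. Technique: Steady-Glo luciferase luminescence. Benchmarks: tunicamycin and DMSO controls.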
Mdm2 MdmX PPI – inhibitors of human Mdm2-MdmX association, primary screen, cell-based, luminescence, split luciferase, SaOS-2, uHTS; Protein Mdm4 (Homo sapiens) + E3 ubiquitin-protein ligase Mdm2 (Homo sapiens), …; SaOS-2 split-luciferase Mdm2/MdmX complementation; inhibition, % at 8 µM; actives 3% (n = 330,000);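 active means inhibition of at least 50% at 8 µM in the primary screen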
CSC inhib – cancer stem cell viability inhibitors, primary screen, luminescence | cancer stem cell-like cells viability | inhibition, % at 7.5 µM | actives 1.1% (n = 300,000); in the data active means inhibition above about 75%; inconclusive means no clear call, values can overlap the other calls; tested in HMLE shEcad cells
Beta cell apopt – inhibitors of cytokine-induced beta cell apoptosis, primary screen, luminescence | protection from apoptosis, % (test concentration not listed) | AID 435005, 2010 | INS-1E cytokine-induced death, ATP luminescence, 48 h; percent of positive-control rescue, neutral wells zero | actives 0.8% (n = 300,000);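 active means Every replicate reaches about 75%, or at least half do and their mean reaches it too, limit read from the data; inconclusive means At least half of replicates reach the limit but their mean does not; inactive means Under half of replicates reach the limit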;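 further: higher means more ATP so stronger rescue from cytokine killing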
XBP1 UPR activ – activators of adaptive XBP1 UPR arm, primary screen, cell-based, CHO-XBP1 luciferase reporter, luminescence, uHTS; IRE1-XBP1 UPR activation; percent of tunicamycin response, DMSO as zero; activation, % at 20 µM; actives 0.33% (n = 330,000); AID 463104, 2010;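 active means versus positive control, 20 µM dose yields 30% or more activation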
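Test system: CHO-XBP1 luciferase reporter cells | Buffer or medium: Serum-containing F12 medium, 10% FBS | Schedule: 6 h compound exposure at 37 °C, 5% CO2 | Detection: Steady-Glo luciferase glow luminescence, 10 min after reagent addition | Read-out basis: Activation, % of tunicamycin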
Of the large screens only hits and unclear results are named; the others gave an inactive call.

CCOC(=O)COn1c(=O)c(-c2ccc(OC)cc2)[n+]([O-])c2ccccc21	none
Cn1cccc1/C=C1\SC(=S)N(Nc2ccccc2)C1=O	T cruzi repl 64.1, CSC inhib 91.9
CCOc1ccc(NC(=O)CN(C)C(=O)CCCn2c(=O)oc3ccccc32)cc1OCC	none
Cn1cnc(Sc2ncnc3nc[nH]c23)c1[N+](=O)[O-]	CSC inhib 83.6
CSc1ncc2c(n1)-c1cc(C)ccc1SC2	T cruzi repl 75 (no result: CSC inhib)
COCCCn1c(=N)c(C(=O)NCc2ccc3c(c2)OCO3)cc2c(=O)n3ccccc3nc21	none
O=C(c1ccc2c(c1)N(Cc1ccccc1)C(=O)c1ccccc1S2)N1CCCC1	none
CCN(CC)CCNC(=O)c1nn(-c2ccc(C)cc2)c(=O)c2c1c1ccccc1n2C	T cruzi repl 60
COCc1nnc(NC(=O)c2cc(OC)c(OC)cc2[N+](=O)[O-])s1	none
COc1ccc(/C=N/NC(=O)CN(C)C(=O)OCc2ccccc2)cc1OC	none
COc1ccccc1N1CCN(C(=O)C2CCN(S(=O)(=O)c3ccc4c(c3)CC(C)N4C(=O)C3CC3)CC2)CC1 (centres undefined)	none
C/C(=N\NC(=O)c1cc(-c2ccc(C)s2)nc2ccccc12)c1cccnc1	none
Cc1ccc(S(=O)(=O)N(CC#N)CC#N)cc1	none
O=C(Nc1cc(S(=O)(=O)N2CCOCC2)ccc1Cl)c1ccc(=O)[nH]c1	none (no result: T cruzi repl, CSC inhib, Beta cell apopt)
Cc1ccc(N2CCC(N3CCN(C)C(CCO)C3)CC2)cc1 (centres undefined)	none (no result: Beta cell apopt)
CC(C)Cn1c(SCC(=O)N2CCc3ccccc3C2)nc2cc(Cl)ccc2c1=O	Beta cell apopt 114.9
COc1ccc(/C=N/NS(=O)(=O)c2ccc(F)cc2)cc1COc1cc(F)ccc1[N+](=O)[O-]	T cruzi repl 59
Clc1ccc(/C=N/c2c(-c3ccco3)nc3ccccn23)cc1	none
COc1ccc(-c2sc3ccccc3c2C#CC2(O)CCCCC2)cc1	CSC inhib 89.0 (no result: CHOP UPR activ, Mdm2 MdmX PPI, XBP1 UPR activ)
COc1ccccc1/C=C/C(=O)OCCN1CCOCC1	none
CCCCOC(=O)c1[nH]c2c(c1C)C(=O)CC(c1cc(OC)c(OC)c(OC)c1)C2 (centres undefined)	Beta cell apopt 75
Cc1cccc(C(=O)N/N=C/c2ccc(OC3CSC3)cc2)c1	CSC inhib 76
Cc1ccc[n+](CC(=O)/C=C2\N(C)c3ccccc3C2(C)C)c1	none
COc1cccc(C(=O)NC(=S)Nc2ccccc2N2CCOCC2)c1	CSC inhib 116
CC(=O)N1CCN(C(=O)c2ccc(Cl)c(S(=O)(=O)N3CCc4ccccc43)c2)CC1	none (no result: T cruzi repl, CSC inhib)
C[C@@H](CSc1ccc(Br)cc1)CN1CC[C@H](NC(=O)OCc2ccccc2)CCC1=O	CSC inhib 91 (no result: T cruzi repl)
COc1ccc2[nH]c3c(=O)n(/N=C/c4ccc(OC)c(CN5CCCC5)c4)c(C)nc3c2c1	T cruzi repl 64.7
COc1ccc(/C=N/n2c(C)nc3c([nH]c4ccccc43)c2=O)cc1CN1CCCC(C)(C)C1	none
CCOC(=O)c1sc(NC(=O)c2cc3n(n2)C(C(F)(F)F)CC(c2ccccc2)N3)c(C(=O)OCC)c1C (centres undefined)	none
COc1ccc2[nH]c3c(c2c1)CCN1C(=O)N([C@@H](C)C(=O)NC2CCN(Cc4ccccc4)CC2)C(=O)[C@]31C	T cruzi repl 64.0 (no result: Beta cell apopt)
COc1ccc(OC)c(-c2csc(NC(=O)c3ccc(F)cc3)n2)c1	CSC inhib 86
Cc1c(/C=C(\C#N)c2nn(-c3ccccc3)c(N)c2C#N)c2ccccc2n1Cc1ccc(F)cc1	none
O=C(NC1CCN(Cc2ccccc2)CC1)c1ccc(S(=O)(=O)NCc2ccco2)cc1	T cruzi repl 73
COc1ccc(CC2(CO)CCN(CC3=Cc4cc(Cl)ccc4OC3)CC2)cc1	T cruzi repl 66, Beta cell apopt 115
COc1ccc(OC)c(/C=C2\SC(=S)N(C(C(=O)O)c3ccccc3)C2=O)c1 (centres undefined)	none
Cc1nc2ccccn2c1C(=O)N/N=C/c1ccc([N+](=O)[O-])o1	T cruzi repl 71.0
CCOC(=O)C1CCCCN1Cc1ccc(-c2ccccc2)cc1 (centres undefined)	none
